Blank lines part the entries; values can stand above or below the molecule they belong to.
Columns and labels:
[1] = target: T1, Polyunsaturated fatty acid 5-lipoxygenase (Mus musculus, UniProt P48999); assay: Inhibition of 5-lipoxygenase from mouse macrophage
T1 sequence (P48999 whole entry): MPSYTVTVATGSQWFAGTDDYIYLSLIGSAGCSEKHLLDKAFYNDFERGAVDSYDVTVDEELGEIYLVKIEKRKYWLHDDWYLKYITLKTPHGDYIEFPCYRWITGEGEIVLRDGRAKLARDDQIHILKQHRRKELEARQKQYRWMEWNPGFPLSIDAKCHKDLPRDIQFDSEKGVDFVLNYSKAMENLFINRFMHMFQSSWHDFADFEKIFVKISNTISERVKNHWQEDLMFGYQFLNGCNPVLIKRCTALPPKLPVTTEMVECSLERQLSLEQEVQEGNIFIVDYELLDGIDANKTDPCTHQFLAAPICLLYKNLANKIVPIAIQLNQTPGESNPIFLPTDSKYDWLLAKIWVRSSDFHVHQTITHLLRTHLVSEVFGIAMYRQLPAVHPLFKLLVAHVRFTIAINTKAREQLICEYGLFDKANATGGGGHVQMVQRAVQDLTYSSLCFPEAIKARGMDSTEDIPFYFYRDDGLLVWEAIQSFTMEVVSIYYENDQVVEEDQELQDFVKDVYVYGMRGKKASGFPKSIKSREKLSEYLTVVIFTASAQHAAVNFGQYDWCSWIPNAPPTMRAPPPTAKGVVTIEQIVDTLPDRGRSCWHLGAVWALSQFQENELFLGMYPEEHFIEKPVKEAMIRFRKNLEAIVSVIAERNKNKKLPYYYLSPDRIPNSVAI
Outline: (§1)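 Plasma-free cultures of murine peritoneal macrophages. Inhibition of LTC4 synthesis (5-LO product) measured, with PGE2 also monitored. IC50 from iterative four-parameter curve fit. Data reported as mean ± SE with the number of determinations; where only two runs were made, both values are given.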

[2] = target: T2, Polyunsaturated fatty acid 5-lipoxygenase (Homo sapiens, UniProt P09917); assay: Inhibitory concentration against 5-lipoxygenase from human whole blood; assay type: tissue-based
T2 sequence (P09917 whole entry): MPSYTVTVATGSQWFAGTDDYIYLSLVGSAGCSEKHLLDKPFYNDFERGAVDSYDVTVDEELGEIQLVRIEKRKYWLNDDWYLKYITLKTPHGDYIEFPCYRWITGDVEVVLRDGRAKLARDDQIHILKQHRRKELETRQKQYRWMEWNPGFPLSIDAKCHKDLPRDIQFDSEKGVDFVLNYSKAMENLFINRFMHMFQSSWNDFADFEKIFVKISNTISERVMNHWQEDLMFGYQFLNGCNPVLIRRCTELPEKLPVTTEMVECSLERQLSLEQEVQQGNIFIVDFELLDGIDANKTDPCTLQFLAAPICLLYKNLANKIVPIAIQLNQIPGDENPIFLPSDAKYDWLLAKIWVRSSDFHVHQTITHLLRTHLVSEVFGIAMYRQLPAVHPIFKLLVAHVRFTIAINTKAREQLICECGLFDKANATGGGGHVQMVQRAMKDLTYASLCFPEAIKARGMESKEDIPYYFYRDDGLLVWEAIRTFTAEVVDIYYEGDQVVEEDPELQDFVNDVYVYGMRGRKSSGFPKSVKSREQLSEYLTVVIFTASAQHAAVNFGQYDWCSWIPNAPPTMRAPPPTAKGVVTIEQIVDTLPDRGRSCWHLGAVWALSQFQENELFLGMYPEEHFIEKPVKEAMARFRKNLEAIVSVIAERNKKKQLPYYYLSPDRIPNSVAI
Outline: (§2)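 Eicosanoid generation measured to assess 5-LO inhibition. IC50 from iterative four-parameter curve fit. Data reported as mean ± SE with the number of determinations; where only two runs were made, both values are given.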

[3] = target: T1, Polyunsaturated fatty acid 5-lipoxygenase; assay: Inhibitory concentration against 5-lipoxygenase from mouse macrophage; outline: as §1
[4] = target: T2, Polyunsaturated fatty acid 5-lipoxygenase; assay: Inhibition of 5-lipoxygenase from human whole blood; assay type: tissue-based; outline: as §2

IC50 [1]: 45 nM
Compound: CC[C@](COC)(OC)c1cc(F)cc(OCc2ccc3c(ccc(=O)n3C)c2)c1

IC50 [1]: 48 nM
IC50 [2]: 520 nM
Compound: CC[C@@](COC)(OC)c1cc(F)cc(OCc2ccc3c(ccc(=O)n3C)c2)c1

IC50 [3]: 1250 nM
Compound: COC1(c2nccs2)CCc2ccc(OCc3ccc4ccccc4c3)cc21 (single isomer, unassigned; (-))

IC50 [4]: 27 nM
Compound: COC1(c2cc(F)cc(OCc3ccc4c(ccc(=O)n4C)c3)c2)CCOCC1 [ZD-2138]
